The values below come from ChEMBL document CHEMBL4673366, “Cyclic Phosphopantothenic Acid Prodrugs for Treatment of Pantothenate Kinase-Associated Neurodegeneration” (J Med Chem, 2020).

A short description of data set [1]: Stability of compound in human whole blood assessed as half life. Format: ADME, tissue-based.
A short description of data set [2]: Induction of Coenzyme A regeneration in human IMR-32 PANK2 knockdown cells at 50 uM for 24 hrs by HPLC analysis relative to control. The data set is classed as functional. In short, it runs like this: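 PANK2-knockout neuroblastoma cells were grown in MEM with 10% FBS and 1 µg/mL puromycin and seeded at 0.2×10⁶ cells/well. After 72 h, they were dosed at 50 µM in DMSO (final 0.1%) at 37 °C. Washed, frozen pellets were reconstituted in ammonium acetate (pH 5.1) with internal standard, and free CoA was measured by LC-MS/MS. Intracellular volume was taken as 2 µL/10⁶ cells; results are fold over vehicle-treated cells.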

Data set [3] can be described thus: Apparent permeability in porcine brain endothelial cells. Format: ADME, cell-based, Sus scrofa, Endothelial cell. As to conditions: pig.
A short description of data set [4]: Stability of compound in human hepatocytes assessed as half life. Format: ADME, cell-based, Hepatocyte.
Data set [5] can be described thus: Increase in free coenzyme A level in C57BL6 mouse brain at 500 mg/kg, po administered as single dose measured after 6 hrs UPLC quadrupole-time-of-flight mass spectrometry (Rvb =0%). The data set is classed as functional. An outline of the steps:
(§1)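 C57BL6 mice, three per time point, received one oral 500 mg/kg dose of isotopically labeled prodrug, and brains were taken at 0, 1, 6 and 24 h. Brains were homogenized in water (3 mL/g), protein was precipitated with MeOH, and dried supernatant was reconstituted in 10 mM ammonium acetate (pH ~5). Analysis was UPLC-QTOF MS in positive ESI, scoring labeled CoA (+6, +4 amu) as a share of free CoA.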

Data set [6] in a line: Increase in free coenzyme A level in C57BL6 mouse brain at 500 mg/kg, po administered as single dose measured after 1 hr UPLC quadrupole-time-of-flight mass spectrometry (Rvb =0%). Format: functional. In short, it runs like this: as §1
Data set [7] can be described thus: Increase in free coenzyme A level in C57BL6 mouse brain at 500 mg/kg, po administered as single dose measured after 24 hrs UPLC quadrupole-time-of-flight mass spectrometry (Rvb =0%). Format: functional. An outline of the steps: as §1

As for `CCc1cc(C(=O)OCO[P@]2(=O)OCC(C)(C)[C@H](C(=O)NCCC(=O)OC)O2)n(C)n1` (relative stereo), in data set [1], the half-life was < 9.6 min. As to `COC(=O)CCNC(=O)[C@@H]1O[P@@](=O)(OCOC(=O)c2cc(C)nn2C)OCC1(C)C` (relative stereo), the half-life in data set [1] was > 60 min. Take `COC(=O)CCNC(=O)[C@@H]1O[P@](=O)(Oc2ccccc2C(=O)OC)OCC1(C)C`: in data set [2], the “fold change (FC)” value is on record as 4. For `COC(=O)CCNC(=O)[C@@H]1O[P@](=O)(OCOC(=O)c2ccnn2C)OCC1(C)C`, the half-life in data set [1] was < 9.6 min. On to `COC(=O)CCNC(=O)[C@@H]1OP(=O)(OCOC(=O)C2(C(N)=O)CC2)OCC1(C)C` (mixture of isomers), for which the “fold change (FC)” value in data set [2] was 12. Regarding `COC(=O)CCNC(=O)[C@@H]1O[P@@](=O)(OCOC(=O)c2ccnn2C)OCC1(C)C` (relative stereo), the half-life in data set [1] is > 60 min. With `CC(C)(C)C(=O)OCO[P@@]1(=O)OCC(C)(C)[C@H](C(=O)NCCC(=O)OC2CCN(Cc3ccccc3)C2)O1` (some centres undefined), the half-life in data set [1] was 11.4 min. Moreover, the “fold change (FC)” value in data set [2] came out at 207.

`CCc1cc(C(=O)OCOP2(=O)OCC(C)(C)[C@H](C(=O)NCCC(=O)OC)O2)n(C)n1` (mixture of isomers): in data set [2], the “fold change (FC)” value is 130. For the molecule `COC(=O)CCNC(=O)[C@@H]1OP(=O)(Oc2ccc(F)cc2)OCC1(C)C` (mixture of isomers), the half-life in data set [1] is > 60 min. Consider `COC(=O)CCNC(=O)[C@@H]1O[P@@](=O)(OCOC(=O)c2scnc2C)OCC1(C)C`, for which the half-life is > 60 min in data set [1] and 30 min in data set [4]. Further, the Papp in data set [3] came to 5.1 ×10⁻⁶ cm/s. In addition, the “fold change (FC)” value in data set [2] is on record as 40. In the case of `CC(C)(C)C(=O)OCO[P@@]1(=O)OCC(C)(C)[C@H](C(=O)NCCC(=O)OCCS(C)(=O)=O)O1`, in data set [1], the half-life was < 9.6 min. Further, in data set [2], the “fold change (FC)” value came to 121.

Take `COC(=O)CCNC(=O)[C@@H]1OP(=O)(OCOC(=O)OC(C)C)OCC1(C)C` (mixture of isomers): the “fold change (FC)” value in data set [2] was found to be 199. Still for that read-out and setting: as for `COC(=O)CCNC(=O)[C@@H]1O[P@@](=O)(OC(C)OC(=O)C(C)(C)C)OCC1(C)C` (some centres undefined), the figure is 3; as for `COC(=O)CCNC(=O)[C@@H]1OP(=O)(OCOC(=O)c2cc(C(C)(C)C)n[nH]2)OCC1(C)C` (mixture of isomers), 85.

Consider `COC(=O)CCNC(=O)C1OP(=O)(Oc2ccc(F)cc2)OCC1(C)C` (mixture of isomers), for which the half-life in data set [1] is > 60 min. As to `COC(=O)CCNC(=O)[C@@H]1OP(=O)(OCOC(=O)C(C)C)OCC1(C)C` (mixture of isomers), the “fold change (FC)” value in data set [2] is on record as 92. `COC(=O)CCNC(=O)[C@@H]1OP(=O)(OCOC(=O)c2ocnc2C)OCC1(C)C` (mixture of isomers): in data set [2], the “fold change (FC)” value is reported as 39. On to `COC(=O)CCNC(=O)[C@@H]1O[P@](=O)(Oc2ccc(C#N)cc2)OCC1(C)C`, for which the half-life in data set [1] was 27.6 min. Moreover, the “fold change (FC)” value in data set [2] is reported as 7. As for `COC(=O)CCNC(=O)[C@@H]1OP(=O)(OCOC(=O)c2scnc2C)OCC1(C)C` (mixture of isomers), the “fold change (FC)” value in data set [2] was found to be 44.

As to `COC(=O)CCNC(=O)[C@@H]1O[P@](=O)(OCOC(=O)c2ocnc2C)OCC1(C)C`, the half-life in data set [1] was 16.2 min. In the case of `CO[13C](=O)[13CH2][13CH2][15NH]C(=O)[C@@H]1OP(=O)(OCOC(=O)C(C)(C)C)OCC1(C)C` (some centres undefined), the Activity is given as 2.7% in data set [5], 0% in data set [6] and 12.9% in data set [7]. Consider `COC(=O)CCNC(=O)[C@@H]1OP(=O)(OCOC(=O)c2ccnn2C)OCC1(C)C` (mixture of isomers), for which the “fold change (FC)” value in data set [2] was 58. On the same count and under the same terms, as for `COC(=O)CCNC(=O)[C@@H]1OP(=O)(OCOC(=O)c2cncs2)OCC1(C)C` (mixture of isomers), the figure is 88. Turning to `CO[13C](=O)[13CH2][13CH2][15NH]C(=O)[C@@H]1OP(=[18O])(OCOC(=O)C(C)(C)C)OCC1(C)C` (some centres undefined), the Activity is given as 5.3% in data set [5], 0% in data set [6] and 2.1% in data set [7]. On to `COC(=O)CCNC(=O)[C@@H]1O[P@@](=O)(OCOC(=O)c2ocnc2C)OCC1(C)C` (relative stereo), for which the half-life in data set [1] was 31.2 min. With `COC(=O)CCNC(=O)[C@@H]1O[P@](=O)(OCOC(=O)c2ccns2)OCC1(C)C` (relative stereo), in data set [1], the half-life is < 9.6 min.

In the case of `CC(C)(C)C(=O)OCO[P@@]1(=O)OCC(C)(C)[C@H](C(=O)NCCC(=O)OCc2cncs2)O1`, the half-life in data set [1] was < 9.6 min. For the same molecule, in data set [2], the “fold change (FC)” value came to 133. Take `COC(=O)CCNC(=O)[C@@H]1OP(=O)(OCOC(=O)c2cnccn2)OCC1(C)C` (mixture of isomers): in data set [2], the “fold change (FC)” value is 77.

Consider `CC(C)(C)OC(=O)CCNC(=O)[C@@H]1OP(=O)(OCOC(=O)C(C)(C)C)OCC1(C)C` (mixture of isomers), for which the half-life in data set [1] was > 60 min. Also, the “fold change (FC)” value in data set [2] is reported as 2. As to `COC(=O)CCNC(=O)[C@@H]1O[P@](=O)(OCOC(=O)C(C)(C)C)OCC1(C)C`, in data set [2], the “fold change (FC)” value is reported as 106.

As for `COC(=O)CCNC(=O)[C@@H]1O[P@](=O)(OCOC(=O)c2scnc2C(C)(C)C)OCC1(C)C` (relative stereo), in data set [1], the half-life is 26.4 min. In the case of `COC(=O)CCNC(=O)[C@@H]1O[P@](=O)(Oc2ccc(F)cc2)OCC1(C)C`, the Papp in data set [3] turned out to be 16 ×10⁻⁶ cm/s. The “fold change (FC)” value in data set [2] was found to be 87.

Regarding `CC(C)(C)C(=O)OCO[P@@]1(=O)OCC(C)(C)[C@H](C(=O)NCCC(=O)O)O1`, the half-life in data set [1] was > 60 min. The “fold change (FC)” value in data set [2] worked out at 4.

As for `COC(=O)CCNC(=O)[C@@H]1O[P@](=O)(Oc2ccc(C[C@H](N)C(=O)OC)cc2)OCC1(C)C`, in data set [1], the half-life was 30 min. In data set [2], the “fold change (FC)” value was 81.

On to `COC(=O)CCNC(=O)[C@@H]1O[P@](=O)(Oc2ccc(S(F)(F)(F)(F)F)cc2)OCC1(C)C`, for which, in data set [1], the half-life was 30 min. Also, the “fold change (FC)” value in data set [2] was 34. Take `COC(=O)CCNC(=O)[C@@H]1O[P@@](=O)(OCOC(=O)C(C)(C)C)OCC1(C)C`: the “fold change (FC)” value in data set [2] was 198. On to `COC(=O)CCNC(=O)[C@@H]1O[P@](=O)(OCOC(=O)c2scnc2C)OCC1(C)C` (relative stereo), for which the half-life in data set [1] is < 9.6 min. Regarding `CCCC(=O)OCOP1(=O)OCC(C)(C)[C@H](C(=O)NCCC(=O)OC)O1` (mixture of isomers), the “fold change (FC)” value in data set [2] amounted to 84.

Consider `CC(C)(C)C(=O)OCO[P@@]1(=O)OCC(C)(C)[C@H](C(=O)NCCC(=O)OCCc2ccccn2)O1`, for which the half-life in data set [1] was < 9.6 min. The “fold change (FC)” value in data set [2] is 100. Turning to `COC(=O)CCNC(=O)[C@@H]1O[P@](=O)(Oc2ccc(C(F)(F)F)cc2)OCC1(C)C`, the half-life in data set [1] was > 60 min. For the same molecule, the “fold change (FC)” value in data set [2] is given as 102.

For the molecule `COC(=O)CCNC(=O)[C@@H]1O[P@](=O)(OCOC(=O)c2cc(C(C)(C)C)n[nH]2)OCC1(C)C` (relative stereo), the half-life in data set [1] is < 9.6 min.

On to `COC(=O)CCNC(=O)[C@@H]1OP(=O)(OCOC(=O)c2ccccc2)OCC1(C)C` (mixture of isomers), for which the “fold change (FC)” value in data set [2] worked out at 278. As to `CCc1cc(C(=O)OCO[P@@]2(=O)OCC(C)(C)[C@H](C(=O)NCCC(=O)OC)O2)n(C)n1`, the half-life was ≥ 58.2 min in data set [1] and 18 min in data set [4]. In addition, the Papp in data set [3] is 11.8 ×10⁻⁶ cm/s. In addition, the “fold change (FC)” value in data set [2] was 14.

Turning to `CCC(CC)C(=O)OCOP1(=O)OCC(C)(C)[C@H](C(=O)NCCC(=O)OC)O1` (mixture of isomers), the “fold change (FC)” value in data set [2] was 369. `COC(=O)CCNC(=O)[C@@H]1OP(=O)(OCOC(=O)c2ccncc2)OCC1(C)C` (mixture of isomers): the “fold change (FC)” value in data set [2] worked out at 35. Consider `COC(=O)CCNC(=O)[C@@H]1OP(=O)(OCOC(=O)c2cc(C)nn2C)OCC1(C)C` (mixture of isomers), for which the “fold change (FC)” value in data set [2] worked out at 42. With `COC(=O)CCNC(=O)[C@@H]1O[P@@](=O)(OCOC(=O)c2cc(C(C)(C)C)n[nH]2)OCC1(C)C`, the half-life in data set [1] is > 60 min; in data set [4], 30 min. The Papp in data set [3] amounted to 5.3 ×10⁻⁶ cm/s. Also, the “fold change (FC)” value in data set [2] is given as 101. Take `COC(=O)CCNC(=O)[C@@H]1O[P@@](=O)(OCOC(=O)c2ccns2)OCC1(C)C` (relative stereo): in data set [1], the half-life was < 9.6 min. Turning to `COC(=O)CCNC(=O)[C@@H]1OP(=O)(OCOC(=O)c2scnc2C(C)(C)C)OCC1(C)C` (mixture of isomers), the “fold change (FC)” value in data set [2] is on record as 3. Take `COC(=O)CCNC(=O)[C@@H]1O[P@@](=O)(Oc2ccc(F)cc2)OCC1(C)C`: the “fold change (FC)” value in data set [2] amounted to 2. In the case of `COC(=O)CCNC(=O)[C@@H]1OP(=O)(OCOC(=O)c2ccns2)OCC1(C)C` (mixture of isomers), the “fold change (FC)” value in data set [2] was 37. `CCOC(=O)CCNC(=O)[C@@H]1O[P@@](=O)(OCOC(=O)C(C)(C)C)OCC1(C)C`: in data set [1], the half-life was 16.8 min. The “fold change (FC)” value in data set [2] worked out at 85. As for `COC(=O)CCNC(=O)[C@@H]1O[P@](=O)(OCOC(=O)c2cc(C)nn2C)OCC1(C)C` (relative stereo), the half-life in data set [1] is < 9.6 min. Same read-out and setting: as for `COC(=O)CCNC(=O)[C@@H]1O[P@@](=O)(OCOC(=O)c2scnc2C(C)(C)C)OCC1(C)C` (relative stereo), the figure is > 60 min.
